# Assay outcomes as filed in PubChem.
# Scp1 inh = inhibitors of human Scp-1 phosphatase; Q9GZU7; Recombinant Scp1, phosphopeptide, malachite green phosphate absorbance; inhibition, % at 20 µM; actives 0.88% (n = 340,000);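 active = inhibition above about 50% at 20 µM, limit read from the data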
#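 Material: truncated SCP-1 phosphatase (76-261aa) / Buffer or medium: 50 mM Tris acetate pH 5.5, 0.005% Tween-20, 10 mM MgCl2 / Compound dosing: one concentration, 20 µM, with 1.0% DMSO / Incubation: 45 min room-temperature reaction, 5 min colour, 30 min stabiliser / Detection: colorimetric free-phosphate detection, absorbance 630 nm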
# STEP inh = blocks human striatal-enriched tyrosine phosphatase; P54829; recombinant STEP, OMFP fluorogenic substrate, fluorescence; inhibition, % at 20 µM; actives 0.25% (n = 360,000);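 active = inhibition at 20 µM, scaled per plate between control wells, above about 37%, limit read from the data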
# Target sequence (P54829 whole entry, looked up): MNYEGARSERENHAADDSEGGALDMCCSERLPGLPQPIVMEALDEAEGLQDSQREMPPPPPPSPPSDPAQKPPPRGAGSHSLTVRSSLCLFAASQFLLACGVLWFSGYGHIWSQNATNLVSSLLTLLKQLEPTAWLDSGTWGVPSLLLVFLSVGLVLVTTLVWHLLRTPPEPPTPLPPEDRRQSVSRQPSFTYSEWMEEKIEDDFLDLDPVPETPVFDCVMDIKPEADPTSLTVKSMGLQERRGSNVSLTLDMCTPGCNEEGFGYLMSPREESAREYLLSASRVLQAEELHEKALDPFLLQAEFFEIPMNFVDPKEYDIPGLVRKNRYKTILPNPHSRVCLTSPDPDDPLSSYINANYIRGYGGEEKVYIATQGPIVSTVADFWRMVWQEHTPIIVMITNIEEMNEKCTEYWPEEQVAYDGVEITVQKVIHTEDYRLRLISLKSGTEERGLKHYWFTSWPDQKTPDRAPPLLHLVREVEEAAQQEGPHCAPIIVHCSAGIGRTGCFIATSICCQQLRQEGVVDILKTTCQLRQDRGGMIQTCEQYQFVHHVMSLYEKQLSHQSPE
#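 medium = Bis-Tris buffer pH 6.0, 2.5 mM DTT, 0.005% Tween 20 | test system = STEP (striatal-enriched tyrosine phosphatase) enzyme, cell-free | measure = normalized % inhibition | compound dosing = 20 µM, 1% DMSO | also added = 25 µM OMFP | schedule = reaction 20 min, ambient temperature | measured by = fluorescence read at 480 nm ex / 540 nm em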
# SUMO1 PPI mod = modulators of human SUMO1-mediated protein-protein interactions; inhibition, % at 20 µM; SUMO1 binding to a labelled peptide, TR-FRET, 1 h; actives 0.33% (n = 360,000); P63165; in the data active = inhibition above about 37%
# Target sequence (P63165 whole entry, looked up): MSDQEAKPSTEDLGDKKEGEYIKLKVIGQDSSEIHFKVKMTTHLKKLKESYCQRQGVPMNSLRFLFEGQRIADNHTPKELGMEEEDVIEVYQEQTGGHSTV
# LMPTP block = LMPTP (human) inhibition; recombinant LMPTP-A, OMFP fluorogenic substrate, fluorescence intensity; actives 0.22% (n = 360,000); P24666; AID 651560; inhibition, % at 20 µM;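 active = compounds that cut the enzyme signal by at least half of the control window in the single-dose screen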
#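 material = LMPTP-A | quantity = 0.625 nM enzyme | reagent = OMFP substrate, 400 µM final | buffer or medium = Bis-Tris pH 6.0, DTT, detergent | detection = endpoint fluorescence intensity from OMFP dephosphorylation | dosing = single 20 µM dose | read-out basis = % inhibition relative to no-enzyme and uninhibited control wells | control set = no-enzyme and uninhibited controls | timing = 50 min at room temperature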
# DNMT1 inh = blocks human DNA methyltransferase DNMT1. P26358. DNMT1 molecular beacon, Hinp1I cleavage, fluorescence. actives 0.83% (n = 360,000). inhibition (reported as % activation of signal), % at 10 µM; in the data active = inhibition above about 50%
# Scp-1 conf = Scp-1 (human) inhibition, single-dose confirmed; shares compounds with Scp1 inh; recombinant SCP-1 catalytic domain, phosphate release, malachite green absorbance; actives 61% (n = 2,500); inhibition, % at 20 µM
# MG interference = interferes with malachite green readout, flagging false Scp-1 hits; apparent inhibition (interference), % at 20 µM; shares compounds with Scp1 inh; Colorimetric interference counterscreen, malachite green absorbance 630 nm; 2,500 tested, under 10 active; AID 540313;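 note: compounds added after enzyme reaction finished so only phosphate colour detection is probed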
# Scp1 DSF = validation of human Scp-1 inhibitors by thermal shift binding | shares compounds with Scp1 inh | Recombinant SCP1, Sypro Orange thermal shift Tm | thermal shift relative to vanadate control, % at 40 µM | actives 25% (n = 1,500) | AID 540329;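 active = substances whose mean melting-temperature shift, as a percentage of the reference inhibitor's shift, reaches about 5.3%, limit read from the data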
# Numbers stand for hits; - = inactive; . = no result shown. Hits are enriched below; roughly 1.7% of the tested compounds scored in any of these assays.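 Rule for the calls, unless noted: active = inhibition of at least 30% at 20 µM; inactive = the rest.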
SMILES,Scp1 inh,STEP inh,SUMO1 PPI mod,LMPTP block,DNMT1 inh,Scp-1 conf,MG interference,Scp1 DSF
Cc1onc(-c2ccccc2)c1C(=O)Nc1nnc(-c2ccncc2)s1,-,-,-,-,-,.,.,.
S=C(c1ccc(Br)cc1)N1CCCC1,-,-,-,-,-,.,.,.
O=C(Nc1cccnc1Cl)c1ccc(=O)oc1,53,-,-,-,-,43,-,6.5
COC(=O)/C=C/c1ccccc1S(=O)(=O)N(Cc1ccccc1)Cc1ccco1,73,-,-,-,-,-,-,.
C#CCOCCOCCOCCNc1nc(N2CCOCC2)nc(N2CCN(C(=O)[C@H](CO)n3cc([C@@H](N)C(C)C)nn3)CC2)n1,-,-,-,-,-,.,.,.
O=C(C1COc2ccccc2O1)N1CCN(c2ccc(C(F)(F)F)cn2)CC1 (centres undefined),87,-,-,-,-,-,-,.
COc1ccc(/C=C/C(=O)OCC(=O)NCc2ccco2)cc1OC,52,-,-,-,-,59,-,-
O=C(NCCCO)c1cc([N+](=O)[O-])cc2c1C=Cc1ccccc1O2,98,-,-,-,-,-,-,.
Cc1cccc(C(=O)NNC(=O)c2ccc(-c3ccccc3)cc2)c1,70,-,-,-,-,73,-,-
COCOCCn1cc(CN2CCS(=O)(=O)N(Cc3ccc(-c4ccc(OC)c(OC)c4)cc3)C(CC(C)C)C2=O)nn1 (centres undefined),.,-,-,-,-,.,.,.
COc1ccc(-c2nnc(SCC(=O)Nc3sc4c(c3C#N)CCCC4)n2-c2ccccc2)cc1,-,-,-,-,-,.,.,.
CC1CCCC(C)N1C(=O)COC(=O)/C=C/c1ccc(Br)o1 (centres undefined),92,-,-,-,-,58,-,-
O=C1CCC(C(=O)Nc2ccccc2N2CCOCC2)=NN1,-,-,-,-,-,.,.,.
CC[C@]1(C(=O)OC)[C@H]2C(=O)N(Cc3ccccc3)C(=O)[C@H]2[C@H]2CN=C(SCC3CC3)N21,54,-,-,-,-,-,-,.
NS(=O)(=O)c1ccc(CCNS(=O)(=O)c2ccc(Cl)s2)cc1,-,-,-,-,-,.,.,.
Cc1ccc(NC(=O)c2ccc3nc[nH]c3c2)nc1,57,-,-,-,-,44,-,-
NC(=O)c1ccccc1NC(=O)/C=C/c1ccc(Cl)cc1,-,-,-,-,-,.,.,.
C[C@@H](NC(=O)Cn1ccc(N)nc1=O)c1cccc2ccccc12,-,-,-,-,-,-,-,.
O=C(CSc1nc(-c2ccccc2)nc2ccc(F)cc12)Nc1ccc(C(=O)O)cc1,61,-,-,62,-,53,-,-
O=C(c1cccc(F)c1)N1CCCC(C(=O)N2CCN(c3ccccc3)CC2)C1 (centres undefined),-,-,-,-,-,.,.,.
Cc1c(O)cc2c(c1O)C(=O)CC(c1ccc(O)cc1)O2 (centres undefined),58,-,-,-,-,45,-,6.2
COc1ccccc1C(NC(=O)C1CCN(CCOc2ccc(Cl)cc2Cl)CC1)c1ccccn1 (centres undefined),.,-,-,-,-,.,.,.
C=CCOc1c(Br)cc(/C=N/n2c(CC)n[nH]c2=S)cc1Br,72,-,-,-,-,-,-,.
COc1ccc(O)c(/C=N/NC(=S)Nc2cccc(S(=O)(=O)N(C)C)c2)c1,-,-,-,-,-,.,.,.
CCc1ccc(N2CC(C(=O)Nc3ccccc3N3CCCC3)CC2=O)cc1 (centres undefined),.,-,-,-,-,.,.,.
SMILES,Scp1 inh,STEP inh,SUMO1 PPI mod,LMPTP block,DNMT1 inh,Scp-1 conf,MG interference,Scp1 DSF
O=C(Nc1cccc(S(=O)(=O)NC2=NCCCCC2)c1)C1COc2ccccc2O1 (centres undefined),50,-,-,-,-,65,-,-
Cc1ccc(C)c(N2C(=N)S/C(=C\c3ccc(-c4ccccc4C(=O)O)o3)C2=O)c1,-,-,-,-,-,.,.,.
Nc1cc2c(cc1[N+](=O)[O-])OCCO2,-,-,-,-,-,.,.,.
CS(=O)(=O)Nc1ccc(C(=O)NC2CCCCC2)cc1,-,-,-,-,-,.,.,.
C=CCc1cc(/C=C/c2nc(O)c([N+](=O)[O-])c(=O)[nH]2)cc(OC)c1O,64,-,-,-,-,59,-,11
C=Cc1ccc(Cn2c(C)c(C(=O)NCc3cccc(C)c3)sc2=O)cc1,.,-,-,-,-,.,.,.
C=CCn1c(=O)c(C(=O)Nc2ccc(C)cc2)c(O)c2ccccc21,-,-,-,-,-,.,.,.
COc1ccc(CCNC(=O)c2nn(C)c3c2CS(=O)(=O)c2ccccc2-3)cc1OC,-,-,-,-,-,.,.,.
O=C1c2ccccc2C(=O)N1Nc1ccc([N+](=O)[O-])cc1[N+](=O)[O-],52,-,-,-,-,46,-,-
CC(=O)c1nnn(-c2ccccc2C#N)c1C,65,-,-,-,-,-,-,.
CC1Sc2ccc(S(=O)(=O)CCC(=O)N3CCN(c4ccccc4F)CC3)cc2NC1=O (centres undefined),-,-,-,-,-,.,.,.
CSc1ccc(CCNC(=O)CSc2ccsc2[N+](=O)[O-])cc1,51,-,-,-,-,55,-,7.5
Cc1ccc(OCc2ccc(C(=O)O)o2)cc1C,-,-,-,-,-,.,.,.
COc1ccc(-c2nc3cc(C)c(Br)c(C)n3c2CC(C)(C)C)cc1OC,.,-,-,-,-,.,.,.
O=C(CSc1nc2c(sc3ccccc32)c(=O)n1CCO)NCc1ccco1,74,-,-,-,-,64,-,-
C[C@H](CO)N1C[C@H](C)[C@@H](CN(C)S(=O)(=O)c2ccc(F)cc2)Oc2ccc(NC(=O)Nc3ccc4c(c3)OCO4)cc2C1=O,53,-,-,-,-,-,-,.
COc1cc(O)c(C(CC(=O)N2CCCC(C)C2)c2ccc3c(c2)OCO3)c(OC)c1 (centres undefined),-,-,-,-,-,.,.,.
COc1ccc([N+](=O)[O-])cc1CSc1ccccn1,61,-,-,-,-,-,-,.
Cc1ccc(C(=O)NCCCNCCCNC(=O)c2ccc(C)nc2)cn1,-,-,-,-,-,.,.,.
